Assay outcomes deposited in PubChem BioAssay by several laboratories.
Hits are enriched below; roughly 1.1% of the tested compounds scored in any of these assays.
FXIIa inh 1536 = blocks human coagulation factor XIIa protease activity. 220,000 tested, 0.3% active. P00748. purified FXIIa, Boc-QGR-AMC fluorogenic substrate, 2 h. AID 800. inhibition, % at 5 µM; in the data active = inhibition above about 40%;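 note: 0% = enzyme with no compound and 100% = blank without enzyme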
Target sequence (P00748 20-372 limits assumed): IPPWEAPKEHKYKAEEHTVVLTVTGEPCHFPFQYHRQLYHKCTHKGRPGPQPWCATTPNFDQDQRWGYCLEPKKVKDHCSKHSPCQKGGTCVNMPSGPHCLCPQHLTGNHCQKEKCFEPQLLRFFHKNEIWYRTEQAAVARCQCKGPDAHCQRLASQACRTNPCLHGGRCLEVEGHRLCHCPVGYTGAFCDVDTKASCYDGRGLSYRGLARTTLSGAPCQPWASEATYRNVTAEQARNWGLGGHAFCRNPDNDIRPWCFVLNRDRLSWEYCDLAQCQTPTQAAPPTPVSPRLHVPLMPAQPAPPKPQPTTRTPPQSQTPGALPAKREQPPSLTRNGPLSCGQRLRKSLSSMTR
Target sequence (P00748 373-615 limits assumed): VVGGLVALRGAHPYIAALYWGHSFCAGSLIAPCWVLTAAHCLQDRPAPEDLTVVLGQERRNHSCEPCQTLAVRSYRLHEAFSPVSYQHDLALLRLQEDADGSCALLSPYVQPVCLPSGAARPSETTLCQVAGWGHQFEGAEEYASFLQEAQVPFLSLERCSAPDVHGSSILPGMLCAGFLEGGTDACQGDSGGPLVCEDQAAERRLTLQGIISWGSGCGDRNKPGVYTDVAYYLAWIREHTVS
FXIa inh 1536 = blocks human coagulation factor XIa protease activity | P03951 | 220,000 tested, 0.14% active | AID 798 | purified FXIa, Boc-Glu-Ala-Arg-AMC fluorogenic substrate | inhibition, % at 5 µM;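 active = inhibition of at least 40%; inactive = inhibition below 40%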;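 note: fluorescence of freed AMC excited at 355 nm; 0% = enzyme without compound and 100% = no enzyme blank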
Thrombin inh = inhibitors of human thrombin | P00734 | alpha-thrombin, Boc-VPR-AMC fluorogenic substrate cleavage | inhibition, % at 5 µM | 220,000 tested, 0.26% active | AID 1046;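 active = inhibition at or above 40%; inactive = inhibition below 40%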;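 note: 0% = enzyme with no compound and 100% = wells without enzyme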
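Material: Human alpha-thrombin protein | Buffer or medium: pH 7.5 Tris-saline with Tween 20 | Reagent: Boc-VPR-AMC substrate, 15 µM final | Schedule: Reaction at ambient temperature | Detection: AMC fluorescence at 355 nm excitation and 460 nm emission | Evaluation: Percent inhibition scaled between no-compound controls and no-enzyme blanks | Controls: no-compound enzyme wells and no-enzyme blanks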
hK5 inh = kallikrein 5 (human) inhibition. Q9Y337. AID 873. 210,000 tested, 0.59% active. inhibition, % at 5 µM. recombinant hK5, fluorogenic AMC substrate cleavage;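 active = inhibition of 40% or more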;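 note: 0% = enzyme controls without compound and 100% = no-enzyme blanks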
Furin inhibitor = human furin inhibition. inhibition, % at 20 µM or 30 µM. purified furin, fluorogenic substrate cleavage. AID 463115. 220,000 tested, 0.061% active; in the data active = inhibition above about 25%
Active calls of the source: *; . = no result shown.

SMILES | FXIIa inh 1536 | FXIa inh 1536 | Thrombin inh | hK5 inh | Furin inhibitor
CCCCCCNC(=O)N[C@H](Cc1ccc(O)cc1)C(=O)NCCC[C@H]1CN2C(=NC[C@H]2CCC)N1CC1CCC1 | 9.2 | -0.6 | -2.0 | -1.4 | 5.6
COc1ccc(NC(=O)c2cc([N+](=O)[O-])ccc2N2CCNCC2)cc1 | 29.4 | 22.6 | 5.1 | 51.1* | 0.1
CCOc1ccc(-n2c(O)c(C=Nc3ccc(N4CCOCC4)cc3)c(=O)[nH]c2=O)cc1 | 0.8 | 2.8 | -8.3 | -18.6 | -0.9
Cc1ccccc1N1C(=O)CC(=O)NC1=O | 19.9 | 13.6 | 2.1 | -0.9 | -18.8
O=C1CN=C(c2ccccc2)c2cc(Br)ccc2N1Cc1cc(=O)n2ccccc2n1 | 10.4 | 7.8 | 0.8 | -19.6 | -3.8
Cc1ccccc1-n1c(O)c(C=Nc2ccc(N(C)C)cc2)c(=O)[nH]c1=O | 11.7 | -1.6 | 2.0 | -16.5 | 27.4*
CN(CC1COc2ccccc2O1)c1nc(-c2cccnc2)nc2ccccc12 (stereo not given) | 10.2 | 11.0 | 17.3 | 52.9* | -13.8
CCc1ccccc1N1C(=O)CC(=O)NC1=O | 29.2 | 42.1* | 46.3* | 34.0 | -4.1
CN1CCC(N(C)c2nc(-c3ccc([N+](=O)[O-])cc3)nc3ccccc23)CC1 | 12.0 | 8.4 | -3.0 | -13.0 | -1.1
NC(=S)N/N=C/c1coc2ccccc2c1=O | 0.9 | 3.7 | 4.7 | -3.9 | -9.9
CCOc1ccc(-c2c(C)n(-c3ccc(OCC)cc3)c3[n+]2CCCCC3)cc1 | 45.7* | 50.9* | 6.0 | 36.0 | 0.0
C=COCCn1c(C)c(C(C)=O)c2cc(O)ccc21 | 7.5 | -3.5 | -10.7 | -0.8 | -16.3
NNC(=O)CN1C(=O)CN=C(c2ccccc2)c2cc(Br)ccc21 | 44.4* | 19.1 | 33.4 | 27.2 | 0.9
CN(C)C(Cc1ccccc1)C(=O)c1ccc(-c2ccccc2)cc1 (stereo not given) | 13.3 | 10.6 | 16.9 | 97.7* | -5.5
CC1C(c2cccs2)=[N+]([O-])C(C)(C(=O)c2ccc(F)cc2)N1O (stereo not given) | . | . | . | . | -9.3
O=P(Nc1cccc(Cl)c1)(Oc1ccccc1)Oc1ccccc1 | 1.3 | -2.6 | -6.2 | -5.1 | -7.5
C[C@]12CCC(=O)C=C1CCC1C2CC[C@@]2(C)C1CC[C@@]2(O)CC#N (stereo not given in full) | 17.0 | 9.1 | 15.6 | 61.9* | -13.8
O=C1NC(=O)C(C(CC(=O)c2ccccc2)c2ccccc2)C(=O)N1 (stereo not given) | 9.8 | 1.5 | 8.2 | 7.5 | -7.0
COc1ccc(C(=O)C(Cc2ccccc2)N(C)C)cc1 (stereo not given) | 16.3 | 2.3 | 1.4 | -9.3 | -15.7
CN(C)C(=O)CSc1nnc([C@@H](N)Cc2ccccc2)o1 | 60.8* | 12.8 | 61.4* | 23.4 | -15.7
COc1ccc(OCC(=O)N2CCN(C/C=C/c3ccccc3)CC2)cc1 | . | 38.1 | 82.5* | 25.9 | -10.2
CCOC(=O)C1(c2ccccc2)CCN(Cc2cccc(C(=O)O)c2)CC1 | 18.9 | 11.6 | 19.6 | 44.1* | -18.4
N=C1SCC(=O)N1Cc1ccccc1 | 0.1 | -7.0 | -5.2 | -11.8 | -14.3
CN(C)CP(=O)(Nc1ccccc1)N(C)C (stereo not given) | 18.6 | 5.3 | 27.2 | 66.8* | -13.8
CCC(=NCC1CCCO1)c1c(O)n(-c2ccccc2)c(=O)[nH]c1=O (stereo not given) | 17.9 | 18.0 | 14.6 | 60.8* | -2.9
SMILES | FXIIa inh 1536 | FXIa inh 1536 | Thrombin inh | hK5 inh | Furin inhibitor
O=c1[nH]c(=S)n(CCC2=CCCCC2)c(O)c1/C=N/N1CCOCC1 | 5.1 | -1.6 | -11.9 | -5.8 | -15.9
CC(=O)c1c(C)n(CCCOC(C)C)c2ccc(O)cc12 | -8.9 | 2.9 | 36.9 | 43.4* | -16.8
CSc1nc(N)c(N=Nc2ccc([As](=O)(O)O)cc2)c(=O)[nH]1 | 6.1 | -10.1 | -0.3 | 7.5 | 27.1*
N=c1n(CCO)c2ccccc2n1Cc1ccccc1 | 16.8 | 14.1 | 67.3* | 30.4 | -16.4
CNS(=O)(=O)c1ccc(N=Cc2c(O)n(-c3cccc(C)c3)c(=O)[nH]c2=O)cc1 | -0.7 | -4.5 | 0.8 | -3.1 | -2.6
CCOc1ccc(-n2c(-c3ccoc3)nc3ccccc3c2=O)cc1 | 9.7 | 1.6 | 4.7 | -30.7 | -3.3
CCCC1C(C#N)=C(N)Oc2c1c(=O)oc1ccccc21 (stereo not given) | 19.1 | 12.4 | 0.3 | -6.7 | -9.3
CCN(CC)c1ccc(N=Cc2c(O)n(-c3ccc(Cl)cc3)c(=O)[nH]c2=O)cc1 | 17.9 | 6.2 | -1.1 | 2.9 | -6.2
Cc1ccccc1-n1c(-c2ccoc2)nc2ccccc2c1=O | -4.5 | -6.6 | 1.1 | -21.2 | -20.5
CCNc1cc(N2CCNCC2)ccc1[N+](=O)[O-] | 28.0 | 68.0* | 33.8 | 27.8 | 9.7
CC(=O)OC1(c2ccccc2)CC(C(C)(C)C)CN(C(C)(C)C)C1 (stereo not given) | 3.1 | 0.6 | -5.2 | -13.5 | -23.1
CCCC(C)C1C(C#N)=C(N)Oc2c1c(=O)oc1ccccc21 (stereo not given) | 26.5 | 15.7 | 10.4 | 68.0* | -23.8
CC1CC(NC(=O)C2C3CCC(O3)C2C(=O)O)CC(C)(C)C1 (stereo not given) | 45.5* | 23.4 | -4.3 | -5.2 | -4.1
O=C(NC1CONC1=O)OCC(Cl)(Cl)Cl (stereo not given) | 6.4 | -4.9 | -6.8 | -12.3 | -20.5
COc1ccc(C2(C#N)CCN(C)CC2)cc1 | 9.3 | 5.3 | -4.3 | -11.9 | -23.5
CCCC1(CCC)C(=O)NC(=Nc2ccc(C)cc2)NC1=O | 11.6 | 1.1 | -1.8 | 9.5 | -25.8
O=c1[nH]c(=O)n(Cc2ccco2)c(O)c1C=NCc1ccco1 | 1.3 | 16.4 | 14.2 | 44.4* | -17.3
Cc1ccccc1NC(=O)CCl | 13.4 | 0.9 | 49.8* | -4.8 | -22.9
Cn1nnc(CC[N+](C)(C)C)n1 | 27.3 | 56.1* | 43.0* | 38.5 | -11.2
CC(=O)c1ccccc1NC(=O)C1C2CCC(O2)C1C(=O)O (stereo not given) | 14.1 | 3.5 | 0.8 | -20.9 | -22.5
Cc1cccc(-n2c(O)c(/C=C/C=Nc3ccccc3)c(=O)[nH]c2=O)c1 | 2.9 | -1.8 | 0.4 | -15.7 | 31.2*
O=P(C(=Nc1ccc(Cl)cc1)N1CCOCC1)(N1CCOCC1)N1CCOCC1 | 19.8 | 15.1 | 28.0 | 41.7* | -5.4
O=C(c1n[nH]c(=O)c2ccccc12)N1CCC2(CC1)OCCO2 | 5.0 | -1.2 | -1.8 | . | -18.1
CCCCSP1(=S)NCCCO1 (stereo not given) | 13.0 | 1.4 | 1.8 | 3.2 | -19.6
CC(=O)N1CCN(c2ccc(N=Cc3c(O)n(-c4ccc(Cl)cc4)c(=O)[nH]c3=O)cc2)CC1 | 14.7 | 9.3 | 9.5 | 58.9* | -18.6
C#C[C@]1(O)CC[C@H]2[C@@H]3CCC4=CC(=O)CC[C@]4(C)[C@H]3CC[C@@]21C | 5.5 | 0.2 | -5.3 | 12.2 | -9.4
CC1CCCC(C)N1/N=C/c1c[nH]c2ccc(Br)cc12 (stereo not given) | 18.8 | 0.8 | 18.0 | 45.2* | -6.1
